# A1 apoptosis 2 = compounds inhibiting A1, read as caspase activation | MEF A1-2A-BIM cells, caspase-Glo luminescence, 3 h; percent of clofoctol response, DMSO zero | caspase activation, % (test concentration not listed) | 24,000 tested, under 10 active; in the data active = caspase activation above about 5.9%
#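 Test system – A1-2A-BIM-expressing MEF cells · Input – 2500 cells/well · Medium – RPMI-1640 growth medium with 10% FBS · Compound dosing – 50 nL pinned compound · Timing – 3 h compound exposure at 37 °C · Technique – Caspase-Glo luminescence (DEVD substrate) · Evaluation – Caspase-3/7 activity from luminescence increase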
# INS-1E rescue = preserves ATP levels in cytokine-treated INS-1E cells; INS-1E cytokine-induced death, ATP luminescence, 48 h; normalised: neutral wells 0, positive control 100; protection from cytokine-induced ATP loss, % at 10 µM; 0.1% of 20,000 active; AID 488910;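 active = mean replicate protection from cytokine-induced ATP loss at least 50% and at least 75% of replicates each reaching 50%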
#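 Material: INS-1E rat cells; Quantity: 8000 cells/well; Buffer or medium: phenol-red-free RPMI with 5% fetal bovine serum; Probe or stimulus: cytokine cocktail of IFN-γ, TNF-α and IL-1β; Compound dosing: single test concentration per compound, delivered by pin transfer; Incubation: 48 h co-treatment, 10 min post-lysis read; Signal: CellTiter-Glo luminescence.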
# T cruzi intra = intracellular Trypanosoma cruzi inhibition | AID 651903 | activity score (inhibition), % at 5.01 µM | 4.9% of 22,000 active | intracellular Trypanosoma cruzi in host cells, plate reader; in the data active = activity score above about 55%;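 also: parasites and compound incubated about four days before reading; 0% = median of neutral control wells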
# * hit, by the source's call; x = not tested or not shown. Only a selection was taken, and hits are over-represented in it overall.
SMILES,A1 apoptosis 2,INS-1E rescue,T cruzi intra
C[C@H]1CN([C@@H](C)CO)C(=O)c2cccc(NC(=O)c3nc4ccccc4s3)c2O[C@@H]1CN(C)S(=O)(=O)c1ccc(F)cc1,0,-20,67*
C[C@@H]1CCCCO[C@H](CN(C)Cc2ccc(C(F)(F)F)cc2)[C@@H](C)CN([C@H](C)CO)C(=O)c2cc(NS(=O)(=O)c3ccc(F)cc3)ccc2O1,0,-10,56*
C[C@@H]1CCCCO[C@H](CN(C)C(=O)Nc2ccc(F)cc2)[C@H](C)CN([C@@H](C)CO)C(=O)c2cc(NC(=O)CCCN(C)C)ccc2O1,0,x,x
CO[C@H]1O[C@H](CO)[C@@H](OC(=O)CCc2ccccc2)[C@H](OC(=O)c2cc3ccccc3[nH]2)[C@H]1OC(=O)c1cc2ccccc2[nH]1,0,x,x
C[C@@H]1CN([C@@H](C)CO)C(=O)c2cccc(NC(=O)c3ccc(-c4nccs4)cc3)c2O[C@H]1CN(C)Cc1ccc(Oc2ccccc2)cc1,x,-29,62*
COc1ccc(CN(C)C[C@@H]2Oc3ccc(NC(=O)Cc4ccccc4)cc3CC(=O)N([C@@H](C)CO)C[C@@H]2C)cc1,0,-4,67*
COc1ccc(/C=N/NC(=O)CCCCCCC(=O)Nc2ccccc2O)cc1,0,10,-11
Cc1noc(C)c1S(=O)(=O)Nc1ccc2c(c1)CC(=O)N([C@@H](C)CO)C[C@@H](C)[C@H](CN(C)Cc1ccc(Cl)c(Cl)c1)O2,-1,x,x
C[C@@H]1CN([C@H](C)CO)C(=O)c2cccc(NC(=O)c3nc4ccccc4s3)c2O[C@H]1CN(C)C(=O)Nc1cccc2ccccc12,0,-9,9
C[C@H](CO)N1C[C@H](C)[C@H](CN(C)CC2CC2)Oc2ccc(NC(=O)Nc3cccc4ccccc34)cc2CC1=O,1,x,x
O=C(CCCCC(=O)N/N=C/c1ccco1)NO,0,14,-2
COc1ccc(NC(=O)Nc2cccc3c2O[C@H](CN(C)Cc2ccc(C(=O)Nc4ccccc4N)cc2)[C@H](C)CN([C@H](C)CO)C3=O)cc1,x,9,61*
C[C@H](CO)N1C[C@H](C)[C@H](CN(C)C(=O)NC2CCCCC2)Oc2ncc(C#Cc3cccc(F)c3)cc2C1=O,x,x,63*
CCCCN(CCCC)c1ccc(/C=N/NC(=O)CCCCCCC(=O)Nc2ccccc2O)cc1,x,-11,17
C[C@H](CO)N1C[C@H](C)[C@@H](CN(C)Cc2ccccc2)Oc2ccc(NS(=O)(=O)c3ccc(F)cc3)cc2CC1=O,0,x,x
C[C@H](CO)N1C[C@H](C)[C@H](CN(C)Cc2ccncc2)Oc2c(NC(=O)c3ccncc3)cccc2C1=O,0,4,-8
Cc1noc(C)c1NC(=O)N(C)C[C@@H]1OCCCC[C@@H](C)Oc2ccc(NS(=O)(=O)c3ccc(F)cc3)cc2C(=O)N([C@H](C)CO)C[C@@H]1C,1,-3,-2
COc1ccc(CN(C)C[C@H]2Oc3ccc(NS(=O)(=O)c4ccc(OC)cc4)cc3CC(=O)N([C@H](C)CO)C[C@H]2C)cc1,0,3,64*
C[C@@H]1CN([C@H](C)CO)C(=O)c2cccc(NC(=O)Nc3ccc(C(F)(F)F)cc3)c2O[C@@H]1CN(C)Cc1ccc(-c2ccccc2)cc1,0,-59,34
C=CC[C@]1(C(=O)NCCCOC)N=C(c2ccc(OCCCO)cc2)O[C@H]1c1ccccc1,0,x,x
O=C(NO)c1cccc(C(=O)N/N=C/c2ccc(-n3ccnc3)cc2)c1,1,10,-21
C[C@H](CO)N1C[C@H](C)[C@H](CN(C)C(=O)NC2CCCCC2)Oc2ncc(-c3ccc(F)cc3)cc2C1=O,x,x,-8
C[C@H]1CN([C@@H](C)CO)C(=O)c2cccc(NC(=O)c3cnccn3)c2O[C@@H]1CN(C)Cc1ccc(Cl)c(Cl)c1,x,-8,-11
Cc1nnc(Sc2ccc(/C=N/NC(=O)c3cccc(C(=O)NO)c3)o2)n1C,x,4,-23
C[C@@H]1CN([C@@H](C)CO)C(=O)Cc2cc(NC(=O)Nc3ccc(C(F)(F)F)cc3)ccc2O[C@@H]1CN(C)S(=O)(=O)c1ccc(Cl)cc1,x,-23,81*
SMILES,A1 apoptosis 2,INS-1E rescue,T cruzi intra
C[C@@H]1CN([C@H](C)CO)C(=O)Cc2cc(NS(=O)(=O)c3ccc(Cl)cc3)ccc2O[C@@H]1CN(C)Cc1ccc(-c2ccccc2)cc1,x,-42,67*
COc1ccc(S(=O)(=O)Nc2ccc3c(c2)CC(=O)N([C@@H](C)CO)C[C@@H](C)[C@H](CN(C)Cc2ccc(C(F)(F)F)cc2)O3)cc1,-1,x,x
C[C@@H]1CN([C@H](C)CO)C(=O)c2cccc(NC(=O)c3ccncc3)c2O[C@@H]1CN(C)Cc1ccc(Cl)c(Cl)c1,-1,-7,76*
CN(C)CCCOc1ccc(/C=N/NC(=O)c2ccccc2O)cc1,-2,-3,26
COC(=O)C(CC#Cc1ccc2c(c1)[C@]1(C(=O)N2)[C@H](C(=O)N2CCCCCCC2)[C@H]2C(=O)O[C@H](c3ccccc3)[C@H](c3ccccc3)N2[C@@H]1c1ccc(O)cc1)C(=O)OC,0,x,x
C[C@@H]1CN([C@H](C)CO)C(=O)c2cc(NC(=O)Nc3cccc4ccccc34)ccc2O[C@@H]1CN(C)Cc1ccc(C(F)(F)F)cc1,0,-11,75*
O=C(N/N=C/c1cccc2ccccc12)c1ccccn1,-6,4,-16
C[C@@H]1CCCCO[C@@H](CN(C)Cc2ccc(C(=O)Nc3ccccc3N)cc2)[C@@H](C)CN([C@H](C)CO)C(=O)c2cc(NC(=O)Cc3ccccc3)ccc2O1,1,-2,32
C[C@H](CO)N1C[C@H](C)[C@H](CN(C)S(=O)(=O)c2ccc(Cl)cc2)Oc2ccc(NS(=O)(=O)c3ccc(F)cc3)cc2C1=O,1,-16,63*
C[C@H](CO)N1C[C@H](C)[C@@H](CN(C)Cc2ccc(-c3ccccc3)cc2)Oc2ccc(NC(=O)Nc3cccc4ccccc34)cc2CC1=O,0,x,x
C[C@@H]1CN([C@H](C)CO)C(=O)Cc2cc(NS(=O)(=O)c3ccc(Cl)cc3)ccc2O[C@H]1CN(C)Cc1ccc(C(F)(F)F)cc1,0,-12,64*
C[C@@H]1CCCCO[C@H](CN(C)Cc2ccc(C(F)(F)F)cc2)[C@@H](C)CN([C@@H](C)CO)C(=O)c2cc(NC(=O)Nc3ccc(F)cc3)ccc2O1,-1,x,x
C[C@H](CO)N1C[C@H](C)[C@H](CN(C)Cc2ccc(C(=O)O)cc2)Oc2c(NC(=O)Nc3ccc(C(F)(F)F)cc3)cccc2C1=O,-1,-8,-11
C[C@H](CO)N1C[C@H](C)[C@@H](CN(C)CC2CC2)Oc2c(NC(=O)Nc3ccc4c(c3)OCO4)cccc2C1=O,0,-5,58*
O=C(NO)c1cccc(C(=O)N/N=C/c2cccs2)c1,0,-12,-5
